Legend:
[1] = AUC in chronic SCW-induced arthritis Lewis rat model plasma at ED80 concentration; type: ADME, cell-free
Outline: (§1)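 Female Lewis rats (125-140 g) received a single i.p. streptococcal cell wall injection. Animals showing the acute phase were pooled, 4-8 per group over three experiments. Dosing was oral gavage b.i.d., days 10-21, in methylcellulose-Tween-20 vehicle. Hind paw volume was read by displacement plethysmometer on day 21, as % inhibition of swelling. Plasma was sampled up to 11 h after the last dose, 3 rats per dose. ED values came from fitted curves.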

[2] = system: Rattus norvegicus; assay: Antiarthritic activity in chronic SCW-induced arthritis Lewis rat model assessed as inhibition of chronic paw swelling administered twice daily via oral gavage for 10 to 21 days; type: organism-based; conditions: time 10-21 day; outline: as §1
[3] = target: MAP kinase-interacting serine/threonine-protein kinase 1 (Homo sapiens, UniProt Q9BUB5); assay: Inhibition of recombinant MNK1 (unknown origin) expressed in Escherichia coli using KKKALSRQLSVAA as substrate incubated for 1 hr followed by substrate addition in presence of ATP
Outline: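 Recombinant MAPKAP kinase was first activated with activated p38α (1:50 molar ratio) and 250 μM ATP for 1 hr at 30°C. Activity was then assayed at Km(app) MgATP by ion-exchange separation of 33P-labeled product peptide. IC50 was taken from duplicate experiments.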

[4] = target: T1, Tyrosine-protein kinase receptor UFO (Homo sapiens, UniProt P30530); assay: Inhibition of Axl (unknown origin)
T1 sequence (P30530 whole entry): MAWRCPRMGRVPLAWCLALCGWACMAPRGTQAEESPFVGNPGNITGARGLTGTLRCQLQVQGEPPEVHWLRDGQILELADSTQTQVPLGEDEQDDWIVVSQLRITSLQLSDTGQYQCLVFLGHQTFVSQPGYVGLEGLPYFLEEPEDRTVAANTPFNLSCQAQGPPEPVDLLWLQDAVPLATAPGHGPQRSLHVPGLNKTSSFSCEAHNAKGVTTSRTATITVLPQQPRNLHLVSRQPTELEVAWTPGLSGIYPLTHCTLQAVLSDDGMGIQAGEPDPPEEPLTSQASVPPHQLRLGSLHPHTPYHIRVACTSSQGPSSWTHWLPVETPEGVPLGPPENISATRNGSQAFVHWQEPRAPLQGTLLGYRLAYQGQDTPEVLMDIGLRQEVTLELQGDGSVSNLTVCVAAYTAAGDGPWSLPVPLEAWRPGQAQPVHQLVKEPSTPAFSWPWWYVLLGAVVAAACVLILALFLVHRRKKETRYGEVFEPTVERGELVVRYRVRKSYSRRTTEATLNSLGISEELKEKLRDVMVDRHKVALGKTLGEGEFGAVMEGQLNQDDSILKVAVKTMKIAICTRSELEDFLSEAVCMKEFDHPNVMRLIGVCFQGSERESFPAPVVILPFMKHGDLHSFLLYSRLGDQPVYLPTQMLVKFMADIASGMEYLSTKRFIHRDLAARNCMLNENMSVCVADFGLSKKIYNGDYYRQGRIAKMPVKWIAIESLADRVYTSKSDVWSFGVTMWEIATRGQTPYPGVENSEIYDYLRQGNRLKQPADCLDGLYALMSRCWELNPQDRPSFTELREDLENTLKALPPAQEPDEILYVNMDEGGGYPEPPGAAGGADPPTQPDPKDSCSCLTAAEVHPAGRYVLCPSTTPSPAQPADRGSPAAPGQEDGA
Outline: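 Kinase panel: 200 kinases were first screened at 1 μM inhibitor for percent inhibition. Those above 50% inhibition were then titrated for IC50. MgATP was fixed at the Km(app) determined for each enzyme.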

[5] = Antiinflammatory activity in human Whole blood cell assessed as inhibition of LPS induced TNF alpha production preincubated for 1 hr followed by LPS stimulation and measured after 16 hrs by MSD analysis; type: functional, cell-based
[6] = Antiinflammatory activity in human Whole blood cell assessed as inhibition of LPS induced IL-6 production preincubated for 1 hr followed by LPS stimulation and measured after 16 hrs by MSD analysis; type: functional, cell-based
Outline: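 Human whole blood was stimulated ex vivo with LPS 100 ng/ml. Plasma cytokines were read by MSD 4-plex: TNFα at 4 h; IL-1β, IL-6 and IL-8 at 16 h. Data are means ±S.E.M. of two independent experiments in duplicate, three donors. IC50 by 4-parameter nonlinear regression.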

[7] = Half life in Sprague-Dawley rat measured upto 24 hrs by […] analysis; type: ADME; conditions: in vivo
Outline: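 Male Sprague-Dawley rats (275-300 g), carotid-catheterized and acclimated overnight. Dosing was i.v. at 1 mpk (n=2) in 70% saline/20% PEG-400/10% ethanol, or oral at 3 mpk (n=3) as a suspension in 0.5% HPMC/Tween. Plasma drug was measured by LC-MS/MS. Cmax and Tmax were read from individual profiles. t½ came from the terminal log-linear slope and AUC by the linear trapezoidal rule. CL = dose/AUC0-∞, Vdss = CL×MRT, F = dose-normalized AUC po/iv.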

[8] = Plasma protein binding in rat; type: ADME, cell-free
Outline: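 Binding to rat and human plasma was measured in vitro by ultracentrifugation.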

MAP kinase-interacting serine/threonine-protein kinase 1, sequence (Q9BUB5 whole entry): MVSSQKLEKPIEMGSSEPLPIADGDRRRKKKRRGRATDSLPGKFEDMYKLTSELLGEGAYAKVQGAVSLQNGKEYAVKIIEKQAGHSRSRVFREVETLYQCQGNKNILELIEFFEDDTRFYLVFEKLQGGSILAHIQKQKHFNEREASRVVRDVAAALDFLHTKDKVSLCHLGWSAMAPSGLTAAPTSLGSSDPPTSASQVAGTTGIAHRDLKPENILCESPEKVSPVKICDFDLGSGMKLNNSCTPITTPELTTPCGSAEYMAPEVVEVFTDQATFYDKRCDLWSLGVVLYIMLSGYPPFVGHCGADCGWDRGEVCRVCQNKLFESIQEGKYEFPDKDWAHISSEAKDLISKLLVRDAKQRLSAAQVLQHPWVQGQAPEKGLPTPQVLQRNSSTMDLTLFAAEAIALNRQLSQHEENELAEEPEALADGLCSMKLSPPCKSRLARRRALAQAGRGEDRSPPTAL

AUC [1]: 117 µM·h
ED80 ([2]; rat, in vivo, po): 50 mg/kg
IC50 [3]: 3 µM
IC50 [4]: 0.428 µM
IC50 [5]: 1.38 µM
IC50 [6]: 10.3 µM
half-life [7]: 9.1 h
PPB [8]: 92.1%
SMILES: Cc1ccc(-c2ccc3c(ccc4sc5c(c43)NC[C@@H](C)NC5=O)n2)cn1
ED50 ([2]; Rattus norvegicus, Lewis): 20 mg/kg

Reference: ChEMBL document CHEMBL5678801, “A benzothiophene inhibitor of mitogen-activated protein kinase-activated protein kinase 2 inhibits tumor necrosis factor alpha production and has oral anti-inflammatory efficacy in acute and chronic models of inflammation” (J Pharmacol Exp Ther, 2010)
